Assay results published in ChEMBL document CHEMBL1123771, “Synthesis and structure-activity relationships of potent new angiotensin converting enzyme inhibitors containing saturated bicyclic amino acids” (J Med Chem, 1987).

Legend:
[1] = target: T1, Angiotensin-converting enzyme (Rattus norvegicus, UniProt P47820); test: Inhibition of rat Angiotensin I converting enzyme (ACE), using Hip-Gly-Gly as synthetic substrate.
T1 sequence (P47820 whole entry): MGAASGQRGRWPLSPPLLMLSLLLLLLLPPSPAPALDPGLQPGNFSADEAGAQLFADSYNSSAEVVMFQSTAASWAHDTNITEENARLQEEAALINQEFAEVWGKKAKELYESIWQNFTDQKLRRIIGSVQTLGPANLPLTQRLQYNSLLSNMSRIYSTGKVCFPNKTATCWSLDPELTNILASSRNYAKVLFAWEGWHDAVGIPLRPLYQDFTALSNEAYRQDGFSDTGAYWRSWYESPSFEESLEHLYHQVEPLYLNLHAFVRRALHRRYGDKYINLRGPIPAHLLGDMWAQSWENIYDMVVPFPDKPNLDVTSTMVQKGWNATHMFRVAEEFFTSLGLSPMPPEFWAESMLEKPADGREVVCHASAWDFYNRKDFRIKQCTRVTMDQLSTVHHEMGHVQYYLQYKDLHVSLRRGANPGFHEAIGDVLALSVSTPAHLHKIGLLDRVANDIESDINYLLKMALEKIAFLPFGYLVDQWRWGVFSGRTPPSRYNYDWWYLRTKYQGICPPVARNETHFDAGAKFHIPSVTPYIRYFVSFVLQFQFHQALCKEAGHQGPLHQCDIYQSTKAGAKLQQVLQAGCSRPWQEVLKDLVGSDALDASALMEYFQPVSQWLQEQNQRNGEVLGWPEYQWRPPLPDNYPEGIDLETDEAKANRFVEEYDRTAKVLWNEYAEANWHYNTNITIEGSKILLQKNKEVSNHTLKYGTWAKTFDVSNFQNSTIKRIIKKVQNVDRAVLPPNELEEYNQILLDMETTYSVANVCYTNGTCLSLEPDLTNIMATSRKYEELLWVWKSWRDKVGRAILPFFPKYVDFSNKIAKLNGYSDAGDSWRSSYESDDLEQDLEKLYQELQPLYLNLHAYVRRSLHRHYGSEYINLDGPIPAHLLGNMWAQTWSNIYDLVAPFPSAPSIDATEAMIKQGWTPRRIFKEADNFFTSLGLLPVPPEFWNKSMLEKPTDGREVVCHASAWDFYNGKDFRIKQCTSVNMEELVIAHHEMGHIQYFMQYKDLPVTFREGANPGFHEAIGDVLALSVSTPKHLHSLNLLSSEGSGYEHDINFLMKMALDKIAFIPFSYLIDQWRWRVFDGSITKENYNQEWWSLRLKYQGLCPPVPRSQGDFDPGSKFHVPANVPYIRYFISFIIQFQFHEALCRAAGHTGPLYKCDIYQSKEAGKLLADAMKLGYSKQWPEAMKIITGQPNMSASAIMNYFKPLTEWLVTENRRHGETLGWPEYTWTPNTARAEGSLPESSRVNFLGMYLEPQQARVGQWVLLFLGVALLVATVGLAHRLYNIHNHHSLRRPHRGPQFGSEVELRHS
Outline: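 Radioassay of converting-enzyme activity with Hip-Gly-Gly as substrate; compounds dissolved at 2–5 mg/mL in Me2SO, then diluted to test concentrations in pH 8 buffer (0.05 M Hepes, 0.1 M NaCl, 0.6 M Na2SO4).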

[2] = tested on: Rattus norvegicus; test: Maximum change in mean aortic blood pressure in conscious renal 2-kidney/1-clip goldblatt hypertensive rat at a dose 1.0 mg/kg administered orally at 8h; 4 animals tested; assay type: functional, Artery; details: route oral
Outline: (§1)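 Male Sprague–Dawley rats, 4 weeks old, given a silver clip (0.2-mm gap) on the left renal artery with the other kidney intact. Hypertension developed over 4–8 weeks, then rats (280–320 g) were aortic-cannulated; only those with mean pressure >160 mmHg were used. Oral dosing. One-minute running averages were logged every 30 min. Results are mean ± 1 SEM, from 3–5 rats.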

[3] = tested on: Rattus norvegicus; test: Mean aortic base line blood pressure in conscious renal 2-kidney/1-clip goldblatt hypertensive rat at a dose 10 mg/kg administered orally; assay type: functional, Artery; details: route oral; outline: as §1
[4] = tested on: Rattus norvegicus; test: Mean aortic base line blood pressure in conscious renal 2-kidney/1-clip goldblatt hypertensive rat at a dose 3.0 mg/kg administered orally; assay type: functional, Artery; details: route oral
[5] = tested on: Rattus norvegicus; test: Maximum change in mean aortic blood pressure in conscious renal 2-kidney/1-clip goldblatt hypertensive rat at a dose 0.3 mg/kg administered orally at 5h; 4 animals tested; assay type: functional, Artery; details: route oral; outline: as §1
[6] = tested on: Rattus norvegicus; test: Mean aortic base line blood pressure in conscious renal 2-kidney/1-clip goldblatt hypertensive rat at a dose 0.3 mg/kg administered orally; assay type: functional, Artery; details: route oral
[7] = tested on: Rattus norvegicus; test: Maximum change in mean aortic blood pressure in conscious renal 2-kidney/1-clip goldblatt hypertensive rat at a dose 10 mg/kg administered orally at 4 hr; 4 animals tested; assay type: functional, Artery; details: route oral; outline: as §1
[8] = tested on: Rattus norvegicus; test: Maximum change in mean aortic blood pressure in conscious renal 2-kidney/1-clip goldblatt hypertensive rat at a dose 3 mg/kg administered orally at 5h; 4 animals tested; assay type: functional, Artery; details: route oral; outline: as §1
[9] = tested on: Rattus norvegicus; test: Mean aortic base line blood pressure in conscious renal 2-kidney/1-clip goldblatt hypertensive rat at a dose 1.0 mg/kg administered orally; assay type: functional, Artery; details: route oral; outline: as §1
[10] = tested on: Rattus norvegicus; test: Mean aortic base line blood pressure in conscious renal 2-kidney/1-clip goldblatt hypertensive rat at a dose 30 mg/kg administered orally; assay type: functional, Artery; details: route oral
[11] = tested on: Rattus norvegicus; test: Maximum change in mean aortic blood pressure in conscious renal 2-kidney/1-clip goldblatt hypertensive rat at a dose 3 mg/kg administered orally at 8h; 5 animals tested; assay type: functional, Artery; details: route oral; outline: as §1
[12] = tested on: Rattus norvegicus; test: Maximum change in mean aortic blood pressure in conscious renal 2-kidney/1-clip goldblatt hypertensive rat at a dose 10 mg/kg administered orally at 3 hr; 5 animals tested; assay type: functional, Artery; details: route oral; outline: as §1
[13] = tested on: Rattus norvegicus; test: Mean aortic base line blood pressure in conscious renal 2-kidney/1-clip goldblatt hypertensive rat at a dose 3 mg/kg administered orally; assay type: functional, Artery; details: route oral; outline: as §1
[14] = tested on: Rattus norvegicus; test: Maximum change in mean aortic blood pressure in conscious renal 2-kidney/1-clip goldblatt hypertensive rat at a dose 30 mg/kg administered orally at 5h; 5 animals tested; assay type: functional, Artery; details: route oral; outline: as §1
[15] = tested on: Rattus norvegicus; test: Maximum change in mean aortic blood pressure in conscious renal 2-kidney/1-clip goldblatt hypertensive rat at a dose 0.3 mg/kg administered orally at 8h; 4 animals tested; assay type: functional, Artery; details: route oral; outline: as §1
[16] = tested on: Rattus norvegicus; test: Mean aortic base line blood pressure in conscious renal 2-kidney/1-clip goldblatt hypertensive rat at a dose 0.1 mg/kg administered orally; assay type: functional, Artery; details: route oral; outline: as §1
[17] = tested on: Rattus norvegicus; test: Maximum change in mean aortic blood pressure in conscious renal 2-kidney/1-clip goldblatt hypertensive rat at a dose 30 mg/kg administered orally at 10h; 4 animals tested; assay type: functional, Artery; details: route oral; outline: as §1
[18] = tested on: Rattus norvegicus; test: Maximum change in mean aortic blood pressure in conscious renal 2-kidney/1-clip goldblatt hypertensive rat at a dose 1.0 mg/kg administered orally at 5h; 4 animals tested; assay type: functional, Artery; details: route oral; outline: as §1
[19] = tested on: Rattus norvegicus; test: Maximum change in mean aortic blood pressure in conscious renal 2-kidney/1-clip goldblatt hypertensive rat at a dose 3.0 mg/kg administered orally at 5h; 4 animals tested; assay type: functional, Artery; details: route oral; outline: as §1
[20] = tested on: Rattus norvegicus; test: Maximum change in mean aortic blood pressure in conscious renal 2-kidney/1-clip goldblatt hypertensive rat at a dose 30 mg/kg administered orally at 6 h; 3 animals tested; assay type: functional, Artery; details: route oral
Outline: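 Male Sprague–Dawley rats made hypertensive at 4 weeks old by silver clip (0.2-mm gap) on left renal artery, contralateral kidney intact; 4–8 weeks development, cannulated (280–320 g), only mean aortic pressure >160 mmHg used. Oral dosing; 1-min running-average aortic pressure and heart rate logged every 30 min; maximum change from base line, mean ± SEM.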

[21] = tested on: Rattus norvegicus; test: Maximum change in mean aortic blood pressure in conscious renal 2-kidney/1-clip goldblatt hypertensive rat at a dose 30 mg/kg administered orally at 6 h; 4 animals tested; assay type: functional, Artery; details: route oral
[22] = tested on: Rattus norvegicus; test: Maximum change in mean aortic blood pressure in conscious renal 2-kidney/1-clip goldblatt hypertensive rat at a dose 1.0 mg/kg administered orally at 3 hr; 4 animals tested; assay type: functional, Artery; details: route oral; outline: as §1
[23] = tested on: Rattus norvegicus; test: Maximum change in mean aortic blood pressure in conscious renal 2-kidney/1-clip goldblatt hypertensive rat at a dose 0.1 mg/kg administered orally at 10h; 4 animals tested; assay type: functional, Artery; details: route oral; outline: as §1
[24] = tested on: Rattus norvegicus; test: Maximum change in mean aortic blood pressure in conscious renal 2-kidney/1-clip goldblatt hypertensive rat at a dose 3 mg/kg administered orally at 6 h; 4 animals tested; assay type: functional, Artery; details: route oral

## CCOC(=O)C(CCc1ccccc1)NC(C)C(=O)N1C(=O)CCC1C(=O)O (configuration not stated)
[1]
  IC50: 63 nM

## CCOC(=O)[C@H](CCc1ccccc1)N[C@@H](C)C(=O)N1CCC[C@H]1C(=O)O
[2]
  Mean aortic blood pressure: -24 mmHg
[3]
  Mean aortic blood pressure: 199 mmHg
[4]
  Mean aortic blood pressure: 200 mmHg
[5]
  Mean aortic blood pressure: -39 mmHg
[6]
  Mean aortic blood pressure: 201 mmHg
[7]
  Mean aortic blood pressure: -56 mmHg
[8]
  Mean aortic blood pressure: -56 mmHg
[9]
  Mean aortic blood pressure: 175 mmHg

## C[C@H](CS)C(=O)N1c2ccccc2C[C@H]1C(=O)O
[1]
  IC50: 3.7 nM

## CC(=O)SCCC(=O)N1[C@H](C(=O)O)C[C@@H]2CCCC[C@@H]21 (stereo in doubt; 8a)
[1]
  IC50: 560 nM

## O=C(O)[C@@H]1C[C@@H]2CCCC[C@@H]2N1C(=O)CCS (stereo in doubt; 8b)
[10]
  Mean aortic blood pressure: 198 mmHg
[11]
  Mean aortic blood pressure: -73 mmHg
[12]
  Mean aortic blood pressure: -89 mmHg
[13]
  Mean aortic blood pressure: 198 mmHg
[3]
  Mean aortic blood pressure: 198 mmHg
[1]
  IC50: 13 nM
[14]
  Mean aortic blood pressure: -91 mmHg

## CC(=O)SCCC(=O)N1[C@H](C(=O)O)C[C@@H]2CCCC[C@@H]21 (stereo in doubt; 8c)
[1]
  IC50: 480 nM

## O=C(O)[C@@H]1C[C@@H]2CCCC[C@@H]2N1C(=O)CCS (stereo in doubt; 8d)
[1]
  IC50: 6.4 nM

## CC(=O)SCC(C)C(=O)N1[C@H](C(=O)O)C[C@@H]2CCCC[C@@H]21 (stereo in doubt; 9a)
[1]
  IC50: 160 nM

## CC(=O)SCC(C)C(=O)N1[C@H](C(=O)O)C[C@@H]2CCCC[C@@H]21 (stereo in doubt; 9b)
[1]
  IC50: 35000 nM

## CC(CS)C(=O)N1[C@H](C(=O)O)C[C@@H]2CCCC[C@@H]21 (stereo in doubt; 9c)
[10]; 30 mg/kg
  Mean aortic blood pressure: 197 mmHg
[15]
  Mean aortic blood pressure: -19 mmHg
[16]
  Mean aortic blood pressure: 184 mmHg
[17]
  Mean aortic blood pressure: -115 mmHg
[1]
  IC50: 7.7 nM
[4]
  Mean aortic blood pressure: 190 mmHg
[18]
  Mean aortic blood pressure: -72 mmHg
[6]
  Mean aortic blood pressure: 185 mmHg
[19]
  Mean aortic blood pressure: -81 mmHg
[9]
  Mean aortic blood pressure: 178 mmHg

## CC(CS)C(=O)N1[C@H](C(=O)O)C[C@@H]2CCCC[C@@H]21 (stereo in doubt; 9d)
[1]
  IC50: 1100 nM

## CC(CS)C(=O)N1[C@H](C(=O)O)C[C@@H]2CCCC[C@@H]21 (stereo in doubt; 9f)
[10]; 30 mg/kg
  Mean aortic blood pressure: 193 mmHg
[20]
  Mean aortic blood pressure: -72 mmHg
[1]
  IC50: 5.2 nM

## CCOC(=O)C(CCc1ccccc1)NC(C)C(=O)N1[C@H](C(=O)O)C[C@@H]2CCCC[C@@H]21.Cl (stereo in doubt; 11a)
[21]
  Mean aortic blood pressure: -102 mmHg
[10]
  Mean aortic blood pressure: 185 mmHg
[22]
  Mean aortic blood pressure: -72 mmHg
[16]
  Mean aortic blood pressure: 185 mmHg
[3]
  Mean aortic blood pressure: 197 mmHg
[5]
  Mean aortic blood pressure: -73 mmHg
[6]
  Mean aortic blood pressure: 191 mmHg
[23]
  Mean aortic blood pressure: -52 mmHg
[9]
  Mean aortic blood pressure: 190 mmHg

## CCOC(=O)C(CCc1ccccc1)NC(C)C(=O)N1[C@H](C(=O)O)C[C@@H]2CCCC[C@@H]21.Cl (stereo in doubt; 17a)
[24]
  Mean aortic blood pressure: -87 mmHg
[13]
  Mean aortic blood pressure: 199 mmHg
